Active and inactive are the calls of the source.
Columns and labels:
[1] = target: Proto-oncogene tyrosine-protein kinase Src (Rattus norvegicus) (UniProt Q9WUD9); assay: Inhibition of SRC in Sprague-Dawley rat primary mixed mesecephalic neuron/glial cells assessed as protection against LPS-induced dopaminergic neuro-toxicity by measuring TH expression at 10 uM preincubated for 1 hr followed by LPS challenge measured after 7 days by Western blot analysis
Outline: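 Mixed mesencephalic neuron/glia cultures from E14 Sprague-Dawley rats, used at 7 days. Agent at 10 µM added 1 h before LPS 100 ng/mL; TH measured by Western blot after 7 days, n = 4.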

[2] = Drug uptake in ICR mouse plasma at 50 mg/kg, ig after 5 mins by LC/MS/MS analysis; format: ADME, organism-based; conditions: in vivo, po
[3] = target: Voltage-gated inwardly rectifying potassium channel KCNH2 (Homo sapiens, UniProt Q12809); assay: Inhibition of human ERG by whole cell voltage clamp assay
Chain of Voltage-gated inwardly rectifying potassium channel KCNH2 (Q12809 whole entry): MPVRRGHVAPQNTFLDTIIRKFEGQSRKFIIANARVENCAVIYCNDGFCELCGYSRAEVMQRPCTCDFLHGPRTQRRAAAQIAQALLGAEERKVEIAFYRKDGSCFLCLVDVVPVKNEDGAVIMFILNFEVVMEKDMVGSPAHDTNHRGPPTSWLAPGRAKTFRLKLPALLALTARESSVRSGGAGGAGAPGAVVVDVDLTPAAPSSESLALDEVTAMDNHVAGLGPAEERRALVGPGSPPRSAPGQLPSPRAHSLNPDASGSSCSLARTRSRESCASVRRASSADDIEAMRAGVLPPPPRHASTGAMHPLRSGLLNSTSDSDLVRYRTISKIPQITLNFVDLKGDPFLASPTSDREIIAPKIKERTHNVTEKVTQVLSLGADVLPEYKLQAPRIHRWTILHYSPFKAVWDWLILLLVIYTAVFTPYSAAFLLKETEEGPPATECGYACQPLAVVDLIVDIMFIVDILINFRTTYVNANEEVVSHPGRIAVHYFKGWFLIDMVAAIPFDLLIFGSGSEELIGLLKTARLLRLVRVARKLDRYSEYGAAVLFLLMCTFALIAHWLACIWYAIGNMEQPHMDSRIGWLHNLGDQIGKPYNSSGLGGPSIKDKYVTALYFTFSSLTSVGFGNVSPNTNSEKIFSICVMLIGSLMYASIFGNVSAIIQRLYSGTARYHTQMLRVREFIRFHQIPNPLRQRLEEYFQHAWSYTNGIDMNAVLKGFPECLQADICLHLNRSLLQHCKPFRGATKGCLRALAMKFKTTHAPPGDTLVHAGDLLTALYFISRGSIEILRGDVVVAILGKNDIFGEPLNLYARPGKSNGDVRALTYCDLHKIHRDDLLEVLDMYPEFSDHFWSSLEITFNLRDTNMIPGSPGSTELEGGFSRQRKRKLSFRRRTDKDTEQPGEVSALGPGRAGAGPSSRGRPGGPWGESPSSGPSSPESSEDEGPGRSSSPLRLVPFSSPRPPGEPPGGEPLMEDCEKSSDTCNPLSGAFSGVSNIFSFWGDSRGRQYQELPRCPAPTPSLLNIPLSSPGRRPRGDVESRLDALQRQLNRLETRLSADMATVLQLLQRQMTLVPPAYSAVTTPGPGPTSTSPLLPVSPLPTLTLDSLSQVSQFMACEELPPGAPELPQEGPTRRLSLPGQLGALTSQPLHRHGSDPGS
Outline: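 Whole-cell voltage clamp. Internal solution: KCl 130 mM, MgCl2 1 mM, EGTA 5 mM, ATP-Mg 5 mM, HEPES 10 mM, pH 7.2. Bath: NaCl 137, CaCl2 1.8, KCl 4, MgCl2 1, glucose 5, HEPES 10 mM, pH 7.4. From a holding potential of −70 mV, 2-s steps to 50 mV in 10 mV increments every 15 s; tail current recorded on a 2-s step from +50 to −40 mV.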

Mus musculus [4] = assay: Neuroprotective activity in MPTP-induced subacute C57/BL mouse Parkinson's disease model assessed as improvement in motor behavior at 5 to 20 mg/kg […] dosed 30 mins prior to each MPTP injection for 5 days and administered continously for 7 days post last MPTP dose by rotarod test; format: functional, organism-based
Outline: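 Sub-acute MPTP model (30 mg/kg i.p. × 5 days) in male C57/BL mice. Agent (5–20 mg/kg) or L-DOPA 20 mg/kg given 30 min before each injection and for 7 days after. Rotarod at 14 rpm, up to 120 s, fall latency over three trials 1 h apart. Pole test: 50 cm pole, descent scored 1–5, two trials 1 h apart, pre-trained. n = 15.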

Mus musculus [5] = assay: Antineuro-inflammatrory activity in MPTP/probenecid-induced chronic C57/BL mouse Parkinson's disease model assessed as decrease in TNF-alpha level in midbrain at 10 to 20 mg/kg dosed once daily for 7 weeks post 10 doses of MPTP/probenecid for 5 weeks measured after last MPTP/probenecid dose by ELISA; format: functional, organism-based
Outline: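 Male C57/BL mice (22–25 g) received 10 doses of MPTP hydrochloride (25 mg/kg in saline, s.c.) plus probenecid (250 mg/kg in DMSO, i.p.) over 5 weeks. Only mice failing the rotarod afterwards were randomised to agent (5, 10, 20 mg/kg) or L-DOPA 20 mg/kg in 0.5% CMC-Na, once daily for 7 weeks. Midbrain lysate in non-denaturing buffer with protease inhibitor; IL-1β or TNF-α by ELISA, n = 6.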

Mus musculus [6] = assay: Neuroprotective activity in alpha-syn A53T transgenic B6C3H mouse assessed as reversal of decline of TH-positive neuron levels in substantia nigra at 10 to 20 mg/kg dosed once daily for 12 consecutive weeks by 3,3'-diaminobenzidine staining based light microscopic analysis; format: functional, organism-based
Outline: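 Transgenic male B6;C3H A53T α-syn mice, starting at 4 months, were given drug once daily for 12 weeks in 0.5% CMC-Na. Fixed brains were sectioned at 40 µm on a freezing microtome. Substantia nigra coronal sections were immunostained for TH, visualized with DAB and peroxide, and positive neurons counted by light microscopy under blinding.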

Mus musculus [7] = assay: In vivo inhibition of Src in MPTP/probenecid-induced chronic C57/BL mouse Parkinson's disease model assessed as effect on PTEN expression level in midbrain at 5 to 20 mg/kg dosed once daily for 7 weeks post 10 doses of MPTP/probenecid for 5 weeks by iTRAQ-labelled 2D-LC/MS/MS analysis; format: functional, organism-based
Mus musculus [8] = assay: In vivo inhibition of Src in MPTP/probenecid-induced chronic C57/BL mouse Parkinson's disease model assessed as effect on NOS1 expression level in midbrain at 5 to 20 mg/kg dosed once daily for 7 weeks post 10 doses of MPTP/probenecid for 5 weeks by iTRAQ-labelled 2D-LC/MS/MS analysis; format: functional, organism-based
Mus musculus [9] = assay: Effect on ROCK1 protein expression level in midbrain of MPTP/probenecid-induced chronic C57/BL mouse Parkinson's disease model at 5 to 20 mg/kg dosed once daily for 7 weeks post 10 doses of MPTP/probenecid for 5 weeks by iTRAQ-labelled 2D-LC/MS/MS analysis; format: functional, organism-based
Mus musculus [10] = assay: Effect on Src protein expression level in midbrain of MPTP/probenecid-induced chronic C57/BL mouse Parkinson's disease model at 5 to 20 mg/kg dosed once daily for 7 weeks post 10 doses of MPTP/probenecid for 5 weeks by iTRAQ-labelled 2D-LC/MS/MS analysis; format: functional, organism-based
[11] = target: Proto-oncogene tyrosine-protein kinase Src (Mus musculus) (UniProt P05480); assay: Inhibition of Src signaling pathway in mouse BV2 cells assessed as suppression of LPS-induced NO release at 0.1 to 100 uM preincubated for 1 hr followed by LPS addition measured after 24 hrs relative to control by Griess assay; format: cell-based; conditions: BV-2
Chain of Proto-oncogene tyrosine-protein kinase Src (Mus musculus) (P05480 2-535 limits assumed): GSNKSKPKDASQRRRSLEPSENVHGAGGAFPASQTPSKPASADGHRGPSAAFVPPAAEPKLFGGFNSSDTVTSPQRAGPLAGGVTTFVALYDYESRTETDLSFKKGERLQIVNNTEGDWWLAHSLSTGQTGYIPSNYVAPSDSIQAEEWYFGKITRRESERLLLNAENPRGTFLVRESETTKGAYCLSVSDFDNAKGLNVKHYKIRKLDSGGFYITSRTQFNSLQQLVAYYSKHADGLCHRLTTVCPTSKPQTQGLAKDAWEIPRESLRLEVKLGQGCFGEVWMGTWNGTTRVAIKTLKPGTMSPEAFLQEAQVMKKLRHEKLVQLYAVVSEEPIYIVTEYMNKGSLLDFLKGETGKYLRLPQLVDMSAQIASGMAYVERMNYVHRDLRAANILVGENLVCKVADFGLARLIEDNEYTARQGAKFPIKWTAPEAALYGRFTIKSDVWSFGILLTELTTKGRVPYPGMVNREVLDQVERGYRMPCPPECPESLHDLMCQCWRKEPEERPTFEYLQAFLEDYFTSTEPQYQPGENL
Outline: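 BV-2 cells in DMEM/10% FBS, plated at 5×10^3 per well. After 24 h, treated at 100, 50, 10, 5, 1 and 0.1 µM; 1 h later LPS 300 ng/mL added. After another 24 h, nitrite in the medium measured by Griess assay.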

Mus musculus [12] = assay: Hepatotoxicity in ICR mouse at 250 to 1000 mg/kg administered through oral gavage for 14 consecutive days; format: toxicity, organism-based; conditions: in vivo
Outline: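 Mice dosed by oral gavage at 250, 500 and 1000 mg/kg for 14 consecutive days. General condition monitored throughout; liver and kidney clinical chemistry assessed.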

Mus musculus [13] = assay: In vivo inhibition of Src in MPTP/probenecid-induced chronic C57/BL mouse Parkinson's disease model assessed as effect on Akt expression level in midbrain at 5 to 20 mg/kg […] once in a day for 7 weeks post 10 doses of MPTP for 5 weeks by Western blot analysis; format: functional, organism-based
Mus musculus [14] = assay: In vivo inhibition of Src in MPTP/probenecid-induced chronic C57/BL mouse Parkinson's disease model assessed as effect on NOS1 expression level in midbrain at 5 to 20 mg/kg co-administered with L-DOPA once in a day for 7 weeks post 10 doses of MPTP for 5 weeks by Western blot analysis; format: functional, organism-based
Mus musculus [15] = assay: Effect on GSK3beta protein expression level in midbrain of MPTP/probenecid-induced chronic C57/BL mouse Parkinson's disease model at 5 to 20 mg/kg dosed once daily for 7 weeks post 10 doses of MPTP/probenecid for 5 weeks by Western blot analysis; format: functional, organism-based
Mus musculus [16] = assay: Effect on ROCK1 protein expression level in midbrain of MPTP/probenecid-induced chronic C57/BL mouse Parkinson's disease model at 5 to 20 mg/kg dosed once daily for 7 weeks post 10 doses of MPTP/probenecid for 5 weeks by Western blot analysis; format: functional, organism-based

Chain of Proto-oncogene tyrosine-protein kinase Src (Rattus norvegicus) (Q9WUD9 2-536 limits assumed): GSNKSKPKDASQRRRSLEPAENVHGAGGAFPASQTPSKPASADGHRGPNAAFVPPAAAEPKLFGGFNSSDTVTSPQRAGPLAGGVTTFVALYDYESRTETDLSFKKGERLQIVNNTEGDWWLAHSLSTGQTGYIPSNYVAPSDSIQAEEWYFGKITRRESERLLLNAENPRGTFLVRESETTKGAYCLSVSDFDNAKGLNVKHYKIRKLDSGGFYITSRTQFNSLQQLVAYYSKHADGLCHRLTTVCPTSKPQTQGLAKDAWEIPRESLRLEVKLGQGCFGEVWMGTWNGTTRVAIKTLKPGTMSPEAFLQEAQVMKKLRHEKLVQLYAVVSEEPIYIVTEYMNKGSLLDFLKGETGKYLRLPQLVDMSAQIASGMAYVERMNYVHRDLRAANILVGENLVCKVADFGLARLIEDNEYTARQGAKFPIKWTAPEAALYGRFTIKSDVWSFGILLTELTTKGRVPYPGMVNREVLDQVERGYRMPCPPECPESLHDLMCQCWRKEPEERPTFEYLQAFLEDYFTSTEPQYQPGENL

COc1cc(OC)c(CN[C@@H](CO)C(=O)O)c(OC)c1
Active: Drug uptake [2] | inhibition (INH) [3]
Non-Toxic: Activity (Mus musculus [12])
active: inhibition [1] | Activity (Mus musculus [4]) | Activity (Mus musculus [5]) | Activity (Mus musculus [6]) | inhibition (Mus musculus [7]) | inhibition (Mus musculus [8]) | Activity (Mus musculus [9]) | Activity (Mus musculus [10]) | inhibition [11] | inhibition (Mus musculus [13]) | inhibition (Mus musculus [14]) | Activity (Mus musculus [15]) | Activity (Mus musculus [16])

From ChEMBL document CHEMBL3860061, “A Novel Parkinson's Disease Drug Candidate with Potent Anti-neuroinflammatory Effects through the Src Signaling Pathway” (J Med Chem, 2016)
